High-throughput results (PubChem BioAssay)
An excerpt weighted towards active compounds, which were near 1.7% of everything screened.
DNMT1 block: blocks human DNA methyltransferase DNMT1; P26358; DNMT1 molecular beacon, Hinp1I cleavage, fluorescence; inhibition (reported as % activation of signal), % at 10 µM; 360,000 compounds, 0.83% hits; AID 588458; in the data active means inhibition above about 50%
STEP block: STEP (human) phosphatase inhibition; P54829; recombinant STEP, OMFP fluorogenic substrate, fluorescence; inhibition, % at 20 µM; 360,000 compounds, 0.25% hits; AID 588621;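 active means inhibition at 20 µM, scaled per plate between control wells, above about 37%, limit read from the data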
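System: isolated STEP enzyme; schedule: 20 min enzyme reaction at room temperature, protected from light; medium: Bis-Tris buffer pH 6.0, 2.5 mM DTT, 0.005% Tween 20; signal: fluorescence, 480/540 nm; dosing: single compound dose of 20 µM, 1% DMSO final; also added: OMFP substrate, 25 µM final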
SUMO1 PPI mod: alters human SUMO1 binding to SIM partners. SUMO1 binding to a labelled peptide, TR-FRET, 1 h. inhibition, % at 20 µM. 360,000 compounds, 0.33% hits. AID 602429; in the data active means inhibition above about 37%
LMPTP inh: LMPTP (human) inhibition; P24666; recombinant LMPTP-A, OMFP fluorogenic substrate, fluorescence intensity; inhibition, % at 20 µM; 360,000 compounds, 0.22% hits; AID 651560;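 active means compounds that cut the enzyme signal by at least half of the control window in the single-dose screen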
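Buffer or medium: Bis-Tris pH 6.0, DTT, detergent; Assay system: LMPTP-A enzyme; Quantity: 0.625 nM enzyme; Detection: endpoint fluorescence intensity; Times: 50 min dark incubation at room temperature; Controls: substrate-only low control, DMSO enzyme-plus-substrate high control; Doses: single 20 µM dose; Read-out: percent inhibition versus substrate-only and uninhibited controls; Reagent: 400 µM OMFP.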
Scp-1 inhibitor: Scp-1 (human) phosphatase inhibition. Q9GZU7. Recombinant Scp1, phosphopeptide, malachite green phosphate absorbance. inhibition, % at 20 µM. 340,000 compounds, 0.88% hits. AID 493091;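 active means inhibition above about 50% at 20 µM, limit read from the data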
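System: truncated SCP-1 phosphatase (76-261aa); medium: Tris acetate buffer pH 5.5 with MgCl2 and Tween-20; incubation: 45 min room-temperature reaction, 5 min colour, 30 min stabiliser; compound: single 20 µM dose, 1% DMSO; reagent: Phosphorylated 17-residue peptide substrate; read-out: % inhibition at 20 µM; technique: colorimetric free-phosphate detection, absorbance 630 nm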
Scp-1 conf: confirmation of human Scp-1 phosphatase inhibitors. 2,500 compounds, 61% hits. recombinant SCP-1 catalytic domain, phosphate release, malachite green absorbance. inhibition, % at 20 µM. shares compounds with Scp-1 inhibitor
MG interference: counter-screen for Scp-1 inhibitors: colorimetric interference; shares compounds with Scp-1 inhibitor; Colorimetric interference counterscreen, malachite green absorbance 630 nm; 2,500 tested, under 10 active; apparent inhibition (interference), % at 20 µM;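 further: compounds added after enzyme reaction finished so only phosphate colour detection is probed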
Scp-1 Tm shift: Scp-1 (human) binding by thermal shift; shares compounds with Scp-1 inhibitor; Recombinant SCP1, Sypro Orange thermal shift Tm; thermal shift relative to vanadate control, % at 40 µM; 1,500 compounds, 25% hits; AID 540329;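 active means substances whose mean melting-temperature shift, as a percentage of the reference inhibitor's shift, reaches about 5.3%, limit read from the data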
Large screens that a line does not name were inactive (follow-up assays come after a bar, where shown).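 How the source made its calls, unless noted: active means inhibition of at least 30% at 20 µM; inactive means the rest.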

N#C/C(=C\c1c(N(Cc2ccccc2)Cc2ccccc2)nc2ccccn2c1=O)C(N)=O	Scp-1 inhibitor 56 | Scp-1 conf inactive | MG interference inactive
CCOC(=O)c1ccc(NC(=O)CSc2nnc(-c3cccs3)n2C)cc1	Scp-1 inhibitor 105 | Scp-1 conf inactive | MG interference inactive
COc1ccc(C(=O)N2CCCCC2c2cc(C(=O)Nc3cccc(C#N)c3)no2)cc1 (stereo unspecified)	none (no result: Scp-1 inhibitor)
CN1OC[C@@H]2CN(S(=O)(=O)c3cccc(C(F)(F)F)c3)[C@H](c3ccc(-c4cccnc4)cc3)C[C@@H]21	none (no result: Scp-1 inhibitor)
O=C(COc1ccccc1[N+](=O)[O-])Nc1ccc(N2CCN(C(=O)c3cccs3)CC2)cc1	none
Cc1cc(C)c(-n2c(SCC(=O)N3CCOCC3)n[nH]c2=O)c(C)c1	none
COc1ccc(CC(=O)Nc2ncc([N+](=O)[O-])s2)cc1OC	Scp-1 inhibitor 71.0 | Scp-1 conf 66.4 | MG interference inactive | Scp-1 Tm shift 12.0
C[n+]1c(/C=C/c2ccc(O)cc2)ccc2ccccc21	Scp-1 inhibitor 51 | Scp-1 conf inactive | MG interference inactive
COc1cc(/C=C2\SC(=S)N(CCCCC(=O)O)C2=O)ccc1OS(=O)(=O)c1ccc(C)cc1	Scp-1 inhibitor 51 | Scp-1 conf 48 | MG interference inactive | Scp-1 Tm shift 15
CC(=O)N1CCc2cc(S(=O)(=O)CCC(=O)N3CCN(c4ccccc4F)CC3)ccc21	none
Cc1ccc(OCC(=O)N(C)CC(=O)NCc2ccco2)c(Br)c1	Scp-1 inhibitor 69.8 | Scp-1 conf 74.5 | MG interference inactive | Scp-1 Tm shift inactive
COC(=O)c1ccc(COC(=O)C(NC(=O)Cc2ccccc2)C(C)C)cc1 (stereo unspecified)	none
Cc1c(C(=O)N2CCCCC2CCN2CCCC2=O)oc2c(F)cccc12 (stereo unspecified)	none
COC(=O)[C@]12CCCCC=C1N(CCc1ccc(OC)c(OC)c1)C(=O)[C@H](CC(=O)N1CCN(C(=O)c3ccco3)CC1)C2	none (no result: DNMT1 block, STEP block, Scp-1 inhibitor)
COc1ccc2c(c1)c1nc3ccccc3nc1n2CCn1c(=O)oc2ccccc21	none
Cc1ccc(C(=O)CSc2ccc(-c3ccncc3)nn2)cc1	none
O=C(CCCC(=O)Nc1cccc(Br)c1)N/N=C/c1cc([N+](=O)[O-])ccc1O	Scp-1 inhibitor 56 | Scp-1 conf 67 | MG interference inactive | Scp-1 Tm shift 7.4
CC(C)NC(=O)N(C)C[C@@H]1Oc2ccc(NC(=O)CCN3CCOCC3)cc2CC(=O)N([C@@H](C)CO)C[C@@H]1C	Scp-1 inhibitor 51.5 | Scp-1 conf inactive | MG interference inactive
Cn1c(NNC(=O)c2ccc(C(C)(C)C)cc2)cc(=O)n(C)c1=O	none
CC(=O)Nc1cccc(NC(=O)C2CCCO2)c1 (stereo unspecified)	none (no result: Scp-1 inhibitor)
CCOC(=O)C1=CN2CCC[C@H]2CC1=O	none
COc1ccc(CN2CC(C(=O)NCCCOC(C)C)CC2=O)cc1 (stereo unspecified)	none | Scp-1 conf inactive | MG interference inactive
COc1ccc(-n2nc(C(=O)Nc3nc4ccc(OC)cc4s3)c3ccccc3c2=O)cc1	Scp-1 inhibitor 67.8 | Scp-1 conf inactive | MG interference inactive
O=C1CC(c2ccc(S(=O)(=O)Nc3cc(C(F)(F)F)cc(C(F)(F)F)c3)cc2)CN1 (stereo unspecified)	none | Scp-1 conf inactive | MG interference inactive
O=C(Cc1c[nH]c2ccccc12)NCC(=O)Nc1ccc(F)c(F)c1F	none
CCCc1n(CC(O)COCC2CC=CCC2)c2ccccc2[n+]1C (stereo unspecified)	Scp-1 inhibitor 67 | Scp-1 conf inactive | MG interference inactive
C=CCNc1nc(C(=O)OCC(=O)Nc2ccc(S(N)(=O)=O)cc2)cs1	Scp-1 inhibitor 58 | Scp-1 conf 65 | MG interference inactive | Scp-1 Tm shift inactive
Cc1ccc(NC(=O)CSc2ccccc2NC(=O)c2ccccc2Cl)cc1Cl	Scp-1 inhibitor 90 | Scp-1 conf 63 | MG interference inactive | Scp-1 Tm shift inactive
Clc1ccc(C=NN2CCCCCC2)c(Cl)c1	Scp-1 inhibitor 66.7 | Scp-1 conf inactive | MG interference inactive
COc1cccc(C(=O)N(C)Cc2c(C)nn(C3CCS(=O)(=O)C3)c2C)c1 (stereo unspecified)	none
